Measured values: ChEMBL document CHEMBL1156677, “Oxoisoaporphine alkaloid derivatives: synthesis, DNA binding affinity and cytotoxicity” (Eur J Med Chem, 2008)

Experiments:
Assay type in all cases: functional, cell-based
NCI-H460 = assay: Cytotoxicity against human NCI-H460 cells after 48 hrs by MTT assay; conditions: NCI-H460, 48 h
Outline: (§1)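 Cells in exponential growth were trypsinised, centrifuged at 180 × g for 3 min, resuspended at 5 × 10^4 cells/ml and seeded. After 48 h drug exposure, MTT (1 mg/mL) added for 4 h. Formazan dissolved in DMSO, OD read at 570 nm. Each dose run in triplicate. IC50 derived from mean OD and reported as the mean of three independent assays.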

HepG2 = assay: Cytotoxicity against human HepG2 cells after 48 hrs by MTT assay; conditions: HepG2, 48 h; outline: as §1
MCF7 = assay: Cytotoxicity against human MCF7 cells after 48 hrs by MTT assay; conditions: MCF7, 48 h; outline: as §1

Compound	IC50 (NCI-H460) [µM]	IC50 (HepG2) [µM]	IC50 (MCF7) [µM]
CN(C)CCC(=O)Nc1ccc2c(c1)C(=O)c1cccc3ccnc-2c13	6.71	7.74	9.11
CN(C)CCCC(=O)Nc1ccc2c(c1)C(=O)c1cccc3ccnc-2c13	19.3	29.8	11.5
O=C(CCNCCO)Nc1ccc2c(c1)C(=O)c1cccc3ccnc-2c13	2.36	3.88	4.3
Nc1ccc2c(c1)C(=O)c1cccc3ccnc-2c13	35.5	19.7	20.4
O=C(CCN1CCCC1)Nc1ccc2c(c1)C(=O)c1cccc3ccnc-2c13	16.7	8.18	7.96
O=C(CCCN1CCCC1)Nc1ccc2c(c1)C(=O)c1cccc3ccnc-2c13	9.08	12.9	27.4
CN(C)CC(=O)Nc1ccc2c(c1)C(=O)c1cccc3ccnc-2c13	9.22	9.69	17.5
CN(C)CCNCCC(=O)Nc1ccc2c(c1)C(=O)c1cccc3ccnc-2c13	30.3	21	28.1
O=C(CN1CCCC1)Nc1ccc2c(c1)C(=O)c1cccc3ccnc-2c13	2.09	8.14	11.8
CCN(CC)CCC(=O)Nc1ccc2c(c1)C(=O)c1cccc3ccnc-2c13	4.99	12.1	12.7
O=C1c2ccccc2-c2nccc3cccc1c23		> 100	> 100
O=C(CCN1CCCCC1)Nc1ccc2c(c1)C(=O)c1cccc3ccnc-2c13	4.23	6.36	5.07
